Data from ChEMBL document CHEMBL1909581, “Growth inhibition of human lung cancer cells via down-regulation of epidermal growth factor receptor signaling by yuanhuadine, a daphnane diterpene from Daphne genkwa” (J Nat Prod, 2011).
Activity calls are given as the source filed them. No cut-off for these calls is given here.

Legend:
[1] = system: NCI-H292; experiment: Antiproliferative activity against human NCI-H292 cells after 3 days by SRB assay; format: functional, cell-based; details: NCI-H292, 72 h
[2] = system: NCI-H292; experiment: Antiproliferative activity against gefitinib resistant human NCI-H292 cells after 3 days by SRB assay; format: functional, cell-based; details: NCI-H292, 72 h
[3] = system: NCI-H1993; experiment: Antiproliferative activity against gefitinib resistant human NCI-H1993 cells after 3 days by SRB assay; format: functional, cell-based; details: NCI-H1993, 72 h
[4] = system: HCT-116; experiment: Antiproliferative activity against human HCT116 cells after 3 days by SRB assay; format: functional, cell-based; details: HCT-116, 72 h
In short: (§1)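 Cells seeded at 5 × 10^4 cells/mL and exposed to a range of concentrations for 3 days. Fixed with 10% TCA, then SRB stain read. Growth expressed as % of solvent-treated control. IC50 obtained by nonlinear regression of percent survival versus concentration.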

[5] = system: SNU-638; experiment: Antiproliferative activity against human SNU638 cells after 3 days by SRB assay; format: functional, cell-based; details: SNU-638, 72 h; in short: as §1
[6] = system: SK-HEP1; experiment: Antiproliferative activity against human SKHEP1 cells after 3 days by SRB assay; format: functional, cell-based; details: SK-HEP1, 72 h; in short: as §1
[7] = system: A549; experiment: Antiproliferative activity against human A549 cells assessed as reduction in colonies after treatment for 24 hrs measured after 14 days using Giemsa staining; format: functional, cell-based
In short: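 A549 plated at 100 cells per 35 mm dish. After 24 h, medium with compound added for 24 h, then PBS wash and 14 days' growth in drug-free medium. Colonies methanol-fixed, Giemsa-stained, counted, and expressed as % of DMSO-treated control.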

[8] = system: A549; experiment: Cell cycle arrest in human A549 cells assessed as accumulation at Sub-G1 phase at 5 nM after 24 hrs by propidium iodide staining-based flow cytometric analysis (reference value: 0.2 %); format: functional
[9] = system: A549; experiment: Cell cycle arrest in human A549 cells assessed as accumulation at S phase at 5 nM after 24 hrs by propidium iodide staining-based flow cytometric analysis (reference value: 31.6 %); format: functional
[10] = system: A549; experiment: Cell cycle arrest in human A549 cells assessed as accumulation at S phase at 20 nM after 24 hrs by propidium iodide staining-based flow cytometric analysis (reference value: 31.6 %); format: functional
[11] = system: A549; experiment: Cell cycle arrest in human A549 cells assessed as accumulation at S phase at 100 nM after 24 hrs by propidium iodide staining-based flow cytometric analysis (reference value: 31.6 %); format: functional
[12] = system: A549; experiment: Cell cycle arrest in human A549 cells assessed as accumulation at Sub-G1 phase at 5 nM after 48 hrs by propidium iodide staining-based flow cytometric analysis (reference value: 0.2 %); format: functional
[13] = system: A549; experiment: Cell cycle arrest in human A549 cells assessed as accumulation at G0/G1 phase at 5 nM after 48 hrs by propidium iodide staining-based flow cytometric analysis (reference value: 49.6 %); format: functional
[14] = system: A549; experiment: Cell cycle arrest in human A549 cells assessed as accumulation at G2/M phase at 5 nM after 48 hrs by propidium iodide staining-based flow cytometric analysis (reference value: 18.9 %); format: functional
[15] = system: A549; experiment: Cell cycle arrest in human A549 cells assessed as accumulation at Sub-G1 phase at 20 nM after 48 hrs by propidium iodide staining-based flow cytometric analysis (reference value: 0.2 %); format: functional
[16] = system: A549; experiment: Cell cycle arrest in human A549 cells assessed as accumulation at G0/G1 phase at 20 nM after 48 hrs by propidium iodide staining-based flow cytometric analysis (reference value: 49.6 %); format: functional
[17] = system: A549; experiment: Cell cycle arrest in human A549 cells assessed as accumulation at Sub-G1 phase at 100 nM after 48 hrs by propidium iodide staining-based flow cytometric analysis (reference value: 0.2 %); format: functional
[18] = system: A549; experiment: Cell cycle arrest in human A549 cells assessed as accumulation at G2/M phase at 100 nM after 48 hrs by propidium iodide staining-based flow cytometric analysis (reference value: 18.9 %); format: functional
[19] = system: A549; experiment: Downregulation of c-myc expression in human A549 cells at G1 phase at 5 to 100 nM after 24 to 48 hrs by Western blot analysis; format: functional, cell-based
In short: (§2)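 A549 cells treated with a range of concentrations for 24 or 48 h. Lysates run on 6–15% SDS-PAGE and blotted to PVDF, blocked in 5% milk/PBST. Primary antibodies overnight at 4 °C, secondary 2 h at room temperature, ECL detection. Representative of three independent experiments.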

[20] = system: A549; experiment: Upregulation of p21 expression in human A549 cells at G1 phase at 5 to 100 nM after 24 to 48 hrs by Western blot analysis; format: functional, cell-based
In short: (§3)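 A549 cells (RPMI 1640, 10% FBS, 37 °C, 5% CO2) exposed to the compound at various concentrations for 24 or 48 h. Lysates run on 6–15% SDS-PAGE, transferred to PVDF, probed with primary antibodies overnight at 4 °C, and detected by ECL. Blots shown are representative of three independent experiments.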

[21] = system: A549; experiment: Downregulation of cyclin B1 expression in human A549 cells at G2/M phase at 5 to 100 nM after 24 to 48 hrs by Western blot analysis; format: functional, cell-based; in short: as §2
[22] = system: A549; experiment: Inhibition of Akt-signaling in human A549 cells at 5 to 40 nM after 24 hrs by Western blot analysis; format: cell-based
In short: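 A549 cells exposed for 24 or 48 h to a range of concentrations. Akt/mTOR pathway proteins in lysates assessed by Western blot (SDS-PAGE, PVDF, ECL detection).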

[23] = target: Serine/threonine-protein kinase mTOR (Homo sapiens) (UniProt P42345); experiment: Inhibition of MTOR-mediated p70S6K activation in human A549 cells at 20 nM after 24 to 48 hrs by Western blot analysis; format: cell-based; in short: as §3
[24] = target: Hepatocyte growth factor receptor (Homo sapiens) (UniProt P08581); experiment: Inhibition of c-Met phosphorylation at Tyr1230/1234/1235 in HGF-stimulated human A549 cells pretreated at 5 to 100 nM for 2 hrs by Western blot analysis; format: cell-based
In short: (§4)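 A549 cells pretreated for 2 h with the compound at 5, 20 or 100 nM, then stimulated with HGF (50 ng/mL) for 10 min. c-Met and its downstream signalling proteins read by Western blot (SDS-PAGE, PVDF transfer, ECL detection).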

[25] = target: Hepatocyte growth factor receptor (Homo sapiens) (UniProt P08581); experiment: Inhibition of c-Met phosphorylation at Tyr1003 in HGF-stimulated human A549 cells pretreated at 5 to 100 nM for 2 hrs by Western blot analysis; format: cell-based; in short: as §4
[26] = target: Hepatocyte growth factor receptor (Homo sapiens) (UniProt P08581); experiment: Inhibition of c-Met-mediated STAT3 phosphorylation in HGF-stimulated human A549 cells pretreated at 5 to 100 nM by Western blot analysis; format: cell-based; in short: as §4
[27] = target: Hepatocyte growth factor receptor (Homo sapiens) (UniProt P08581); experiment: Inhibition of c-Met-mediated MTOR phosphorylation in HGF-stimulated human A549 cells pretreated at 5 to 100 nM by Western blot analysis; format: cell-based; in short: as §4
[28] = system: A549; experiment: Antitumor activity against human A549 cells xenografted in BALB/c mouse assessed as inhibition of tumor growth at 0.5 mg/kg, po once daily for 14 days measured for 27 days relative to control; format: functional; details: read-out: GI
In short: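 Female nu/nu nude mice given 3 × 10^6 A549 cells sc into the right flank, in 200 μL medium. At ~100 mm3, randomized into groups of five. Dosed orally once daily for 14 days in 100 μL ethanol–Tween 80–water (1:1:98), vehicle as control. Tumor volume measured by caliper every 2–3 days; body weight monitored.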

Chain of Hepatocyte growth factor receptor (Homo sapiens) (P08581 whole entry): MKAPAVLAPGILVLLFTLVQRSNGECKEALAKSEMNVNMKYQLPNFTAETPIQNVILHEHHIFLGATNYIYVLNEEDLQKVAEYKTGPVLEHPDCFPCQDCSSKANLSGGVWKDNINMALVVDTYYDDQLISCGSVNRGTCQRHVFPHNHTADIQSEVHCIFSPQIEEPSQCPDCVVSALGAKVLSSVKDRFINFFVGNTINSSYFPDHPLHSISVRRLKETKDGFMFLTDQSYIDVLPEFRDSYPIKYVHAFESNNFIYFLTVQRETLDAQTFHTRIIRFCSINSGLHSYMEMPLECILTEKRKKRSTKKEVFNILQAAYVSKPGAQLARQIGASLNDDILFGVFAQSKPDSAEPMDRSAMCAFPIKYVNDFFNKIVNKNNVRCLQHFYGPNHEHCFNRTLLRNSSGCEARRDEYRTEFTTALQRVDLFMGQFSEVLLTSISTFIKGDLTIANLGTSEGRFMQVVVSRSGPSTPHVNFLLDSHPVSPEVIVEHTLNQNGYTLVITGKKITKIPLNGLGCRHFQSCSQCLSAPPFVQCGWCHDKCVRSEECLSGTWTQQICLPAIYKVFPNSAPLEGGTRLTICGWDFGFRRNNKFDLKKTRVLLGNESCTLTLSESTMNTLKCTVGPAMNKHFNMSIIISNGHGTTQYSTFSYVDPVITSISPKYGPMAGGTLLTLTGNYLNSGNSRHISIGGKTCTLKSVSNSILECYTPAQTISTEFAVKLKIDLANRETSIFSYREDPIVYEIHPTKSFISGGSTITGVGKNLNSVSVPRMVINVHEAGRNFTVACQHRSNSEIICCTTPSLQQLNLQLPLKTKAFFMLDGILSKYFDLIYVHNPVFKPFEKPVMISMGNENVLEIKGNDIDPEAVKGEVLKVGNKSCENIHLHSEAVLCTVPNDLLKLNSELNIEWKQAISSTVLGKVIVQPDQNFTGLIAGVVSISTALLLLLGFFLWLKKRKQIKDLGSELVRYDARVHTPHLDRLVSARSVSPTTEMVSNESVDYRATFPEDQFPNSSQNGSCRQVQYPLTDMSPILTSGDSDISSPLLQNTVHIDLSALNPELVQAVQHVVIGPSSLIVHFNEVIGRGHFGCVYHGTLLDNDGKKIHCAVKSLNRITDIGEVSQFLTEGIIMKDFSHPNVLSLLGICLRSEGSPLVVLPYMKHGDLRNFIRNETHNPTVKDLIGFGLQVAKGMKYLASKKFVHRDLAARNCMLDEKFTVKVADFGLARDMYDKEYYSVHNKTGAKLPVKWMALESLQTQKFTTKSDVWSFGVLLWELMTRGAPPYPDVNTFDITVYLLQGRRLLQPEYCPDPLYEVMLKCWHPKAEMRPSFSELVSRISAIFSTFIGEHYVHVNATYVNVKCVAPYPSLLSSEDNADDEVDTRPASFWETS

SMILES: C=C(C)[C@@]12O[C@@]3(/C=C/C=C/CCCCC)O[C@@H]1[C@@H]1[C@@H]4O[C@]4(CO)[C@@H](O)[C@]4(O)C(=O)C(C)=C[C@H]4[C@@]1(O3)[C@H](C)[C@H]2OC(C)=O [YUANHUADINE]
- IC50 [1]: < 1 pM
- IC50 [2]: < 1 pM
- IC50 [3]: 0.0041 µM
- IC50 [4]: 10.2 µM
- IC50 [5]: > 20 µM
- IC50 [6]: 12.9 µM
- Activity [7]: Active
- Activity [8]: 2%
- Activity [9]: 5.5%
- Activity [10]: 7.3%
- Activity [11]: 6.7%
- Activity [12]: 7.5%
- Activity [13]: 62.2%
- Activity [14]: 25.1%
- Activity [15]: 0.4%
- Activity [16]: 62.2%
- Activity [17]: 0.3%
- Activity [18]: 26.3%
- Activity [19]: Active
- Activity [20]: Active
- Activity [21]: Active
- inhibition [22]: Active
- inhibition [23]: Active
- inhibition [24]: Active
- inhibition [25]: Active
- inhibition [26]: Active
- inhibition [27]: Active
- inhibition in vivo at 0.5 mg/kg [28]: 50%
